Experimental findings from ChEMBL document CHEMBL1146021, “Calcium channel antagonists discovered by a multidisciplinary approach” (J Med Chem, 2006) are described below.

For assay [1], the species on record is Cavia porcellus. Briefly: Negative inotropic activity in guinea pig left atrium at 50 uM. Type of assay: functional, Cardiac atrium. Summed up:
(§1)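 Guinea-pig left atria driven at 1 Hz (0.6-0.8 ms pulses, about 50% threshold voltage) in PSS, 35 °C, pH 7.4, 95% O2/5% CO2. Isometric tension recorded. Cumulative concentrations 0.01-100 μM in DMSO (≤0.3%), each to steady state. Percent decrease in developed tension, n = 4-6. EC50 by Probit analysis.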

The species entered for assay [2] is Cavia porcellus. Put plainly: Negative chronotropic activity in guinea pig right atrium at 50 uM. In kind it is functional, Cardiac atrium. Summed up: (§2)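 Spontaneously beating guinea-pig right atria in PSS, 35 °C, pH 7.4, 95% O2/5% CO2. Cumulative concentrations 0.01-100 μM in DMSO (≤0.3% in bath), each to steady state. Rate decrease taken as percent of control (pretreatment 170-195 beats/min), n = 6-8. EC30 by Probit analysis.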

Assay [3] is filed under the species Cavia porcellus. Put plainly: Negative inotropic activity in guinea pig left atrium. Type of assay: functional. To be noted: Cardiac atrium. The procedure, abridged: as §1
The species named for assay [4] is Cavia porcellus. Briefly: Vasorelaxant activity assessed as inhibition of calcium-induced contraction of potassium ion-depolarized guinea pig aortic strips at 100 uM. In kind it is functional, Aorta. Set-up: scale not given: the % may be the effect or the level left. Summed up: (§3)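 Helicoidal guinea-pig aortic strips in aerated PSS at 35 °C, contracted with 80 mM KCl (K+ substituted for Na+). At plateau (about 45 min), compounds added cumulatively at 0.1-500 μM in DMSO vehicle. Relaxation measured isometrically. IC50 by Probit analysis, n = 6-8.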

The species entered for assay [5] is Cavia porcellus. Put plainly: Negative chronotropic activity in guinea pig right atrium at 5 uM. Type of assay: functional, Cardiac atrium. Summed up: as §2
Assay [6] is filed under the species Cavia porcellus. Put plainly: Negative inotropic activity in guinea pig left ventricular papillary muscle at 10 uM. Type of assay: functional, Muscle tissue.
Assay [7] is filed under the species Cavia porcellus. Put plainly: Cardiac activity in guinea pig heart measured as decrease in heart rate at 1 uM by ECG relative to control. In kind it is functional. The arrangement: scale not given: the % may be the effect or the level left. The procedure, abridged:
(§4)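 Langendorff-perfused isolated hearts from female guinea-pigs (300-400 g). Compounds given cumulatively at 0.001-1 μM, each step held to steady state (about 30 min). Read-outs: surface ECG (PR interval, heart rate), intraventricular balloon +(dP/dt)max and coronary perfusion pressure. Results given as percent change from basal at 1 μM, mean ± SEM.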

Assay [8] is filed under the species Cavia porcellus. Briefly: Negative chronotropic activity in guinea pig right atrium. In kind it is functional. To be noted: Cardiac atrium. Summed up: as §2
For assay [9], the species on record is Cavia porcellus. Briefly: Cardiac activity in guinea pig heart measured as prolongation of atrioventricular conduction time at 1 uM relative to control. In kind it is functional. Summed up:
as §4

Assay [10] is filed under the species Cavia porcellus. Briefly: Antagonist activity against calcium channel assessed as inhibition of carbachol-induced tonic contraction of guinea pig ileum longitudinal smooth muscle. In kind it is functional. The procedure, abridged: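 Guinea-pig ileum longitudinal smooth muscle segments (2 cm), 300-400 mg resting tension, 37 °C, oxygenated Hepes-buffered PSS at pH 7.4, equilibrated 1 h. Two control carbachol curves run 30 min apart. Test agent (10 μM) added 30 min before the carbachol curve. Isometric inhibition expressed as percent of control.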

The species entered for assay [11] is Cavia porcellus. Briefly: Cardiac activity in guinea pig heart measured as decrease in coronary perfusion pressure at 1 uM relative to control. In kind it is functional. The arrangement: scale not given: the % may be the effect or the level left. Summed up: as §4
For assay [12], the species on record is Cavia porcellus. Put plainly: Antagonist activity against calcium channel assessed as inhibition of calcium-induced contraction of potassium ion-depolarized guinea pig ileum longitudinal smooth muscle at 1 uM. Set-up: scale not given: the % may be the effect or the level left. In kind it is functional. Summed up: (§5)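 Guinea-pig ileum longitudinal smooth muscle segments (2 cm) held at 300-400 mg resting tension, 37 °C, in oxygenated (100% O2) Hepes-buffered PSS at pH 7.4. Isometric contraction recorded. Inhibition expressed as percentage of control. Probit log concentration–response analysis, n = 6-8.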

For assay [13], the species on record is Cavia porcellus. Briefly: Antagonist activity against calcium channel assessed as inhibition of calcium-induced contraction of potassium ion-depolarized guinea pig ileum longitudinal smooth muscle. Type of assay: functional. Summed up: as §5
The species entered for assay [14] is Cavia porcellus. Put plainly: Cardiac activity in guinea pig heart measured as decrease in left ventricular pressure at 1 uM relative to control. Set-up: scale not given: the % may be the effect or the level left. Type of assay: functional. Summed up:
as §4

Assay [15] is filed under the species Cavia porcellus. Put plainly: Negative inotropic activity in guinea pig left atrium at 10 uM. Type of assay: functional, Cardiac atrium. Summed up: as §1
Assay [16] is filed under the species Cavia porcellus. Briefly: Negative inotropic activity in guinea pig left ventricular papillary muscle. In kind it is functional. To be noted: Muscle tissue.
Assay [17] is filed under the species Cavia porcellus. Briefly: Negative chronotropic activity in guinea pig right atrium at 10 uM. Type of assay: functional, Cardiac atrium. The procedure, abridged:
as §2

Assay [18] is filed under the species Cavia porcellus. Briefly: Negative inotropic activity in guinea pig left atrium at 1 uM. In kind it is functional, Cardiac atrium. Summed up:
as §1

Assay [19] is filed under the species Cavia porcellus. Put plainly: Negative inotropic activity in guinea pig left ventricular papillary muscle at 500 uM. In kind it is functional, Muscle tissue.
For assay [20], the species on record is Cavia porcellus. Briefly: Negative chronotropic activity in guinea pig right atrium at 100 uM. Type of assay: functional, Cardiac atrium. To be noted: in the assay text read “50 uM” for “100 uM”. Summed up:
as §2

For assay [21], the species on record is Cavia porcellus. Put plainly: Antagonist activity against calcium channel assessed as inhibition of calcium-induced contraction of potassium ion-depolarized guinea pig ileum longitudinal smooth muscle at 100 uM. In kind it is functional. Set-up: scale not given: the % may be the effect or the level left. The procedure, abridged:
as §5

Assay [22] is filed under the species Cavia porcellus. Briefly: Negative inotropic activity in guinea pig left atrium at 5 uM. Type of assay: functional, Cardiac atrium. The procedure, abridged:
as §1

For assay [23], the species on record is Cavia porcellus. Briefly: Vasorelaxant activity assessed as inhibition of calcium-induced contraction of potassium ion-depolarized guinea pig aortic strips at 50 uM. Type of assay: functional, Aorta. Set-up: scale not given: the % may be the effect or the level left. The procedure, abridged: as §3
Assay [24] is filed under the species Cavia porcellus. Briefly: Negative inotropic activity in guinea pig left atrium at 500 uM. In kind it is functional, Cardiac atrium.
Assay [25] is filed under the species Cavia porcellus. Briefly: Negative inotropic activity in guinea pig left atrium at 100 uM. In kind it is functional, Cardiac atrium. To be noted: in the assay text read “50 uM” for “100 uM”. Summed up: as §1

What is called EC50 is the concentration at which the effect is half-maximal. As for `O=S(=O)(c1ccc(Br)cc1)N1CCCCCC1`, the figures for the Activity in the assay filed under Cavia porcellus [1], in the assay filed under Cavia porcellus [2] and in the assay listed under Cavia porcellus [4] were 91%, 4% and 33%, respectively. In the assay filed under Cavia porcellus [3], the EC50 is 360 nM.
The term EC30 denotes the point of the concentration-response curve where the effect stands at 30%. In general, IC50 refers to the point on the concentration scale where inhibition reaches its midpoint. Turning to `COc1ccc([C@@H]2Sc3ccccc3N(CCN(C)C)C(=O)[C@@H]2OC(C)=O)cc1` [DILTIAZEM], the Activity in the assay listed under Cavia porcellus [5] was found to be 94%; in the assay listed under Cavia porcellus [6], 82%; in the assay listed under Cavia porcellus [7], 25%; in the assay filed under Cavia porcellus [4] it was 88%; in the assay listed under Cavia porcellus [9], 34%; in the assay listed under Cavia porcellus [11], 51%. The Activity in the assay listed under Cavia porcellus [12] is reported as 98%; in the assay filed under Cavia porcellus [14] it was 59%; in the assay filed under Cavia porcellus [15] it was 78%. In addition, in the assay filed under Cavia porcellus [8], the 30% effect level (EC30) was put at 70 nM. For the same compound, the IC50 in the assay listed under Cavia porcellus [10] amounted to 480 nM. In addition, the EC50 in the assay listed under Cavia porcellus [13] was 110 nM; in the assay filed under Cavia porcellus [16] it was 1610 nM.
For the compound `CCO[C@]1(c2ccc(Br)cc2)SC=C(C)n2c1noc2=O`, the half-maximal effective concentration (EC50) in the assay filed under Cavia porcellus [3] is 70 nM. Besides, the Activity in the assay filed under Cavia porcellus [4] is 11%; in the assay filed under Cavia porcellus [17] it was 16%; in the assay listed under Cavia porcellus [18] it was 58%.
In turn, `CCOC1(c2ccc(Br)cc2)SC=C(C)n2c1noc2=O` (stereo unspecified) came in with an EC50 in the assay listed under Cavia porcellus [3] of 40 nM. In addition, the Activity in the assay listed under Cavia porcellus [7] is given as 14%; in the assay filed under Cavia porcellus [4], 19%; in the assay filed under Cavia porcellus [19], 2%; in the assay listed under Cavia porcellus [9], 32%; in the assay listed under Cavia porcellus [11], 9%; in the assay listed under Cavia porcellus [20], 5%. The values for the Activity in the assay listed under Cavia porcellus [14], in the assay listed under Cavia porcellus [18] and in the assay filed under Cavia porcellus [21] were 3%, 77% and 3%, respectively. Further, the IC50 in the assay filed under Cavia porcellus [10] amounted to 40000 nM.
For `CCN(c1ccccc1)S(=O)(=O)c1ccc(Cl)cc1`, the Activity in the assay listed under Cavia porcellus [5] was determined as 7%; in the assay filed under Cavia porcellus [4], 46%; in the assay listed under Cavia porcellus [22], 90%. Also, the EC50 in the assay listed under Cavia porcellus [3] came out at 300 nM.
For the compound `O=C(O)[C@@H]1CCCN1S(=O)(=O)c1ccccc1`, the Activity is 66% in the assay filed under Cavia porcellus [1], 22% in the assay listed under Cavia porcellus [5] and 3% in the assay filed under Cavia porcellus [23]. Also, in the assay listed under Cavia porcellus [3], it took 910 nM to reach a half-maximal effect (EC50).
In turn, `COC(=O)[C@H]1SCCN1S(=O)(=O)c1ccc(Cl)cc1` returned an EC50 in the assay listed under Cavia porcellus [3] of 1000 nM. Also, the Activity is 92% in the assay listed under Cavia porcellus [24], 29% in the assay listed under Cavia porcellus [4] and 2% in the assay listed under Cavia porcellus [17].
In the case of `CO/N=C/c1c(Sc2ccccc2C(=O)OC)nc2sccn12`, the figures for the Activity in the assay listed under Cavia porcellus [1], in the assay listed under Cavia porcellus [2] and in the assay filed under Cavia porcellus [23] were 63%, 13% and 9%, respectively. This compound also came in with a concentration giving a half-maximal response (EC50) in the assay filed under Cavia porcellus [3] of 900 nM.
For `C[C@H]1CC(=O)[C@](C)(CC(=O)c2ccc(Cl)cc2)C(=O)C1`, the Activity in the assay filed under Cavia porcellus [1] was 78%; in the assay listed under Cavia porcellus [4], 16%; in the assay filed under Cavia porcellus [17], 2%. This compound also registered an EC50 in the assay listed under Cavia porcellus [3] of 7510 nM.
Take `CC(C)(C)N(OC(=O)c1ccccc1)C(=O)C(F)(F)F`: the half-maximal effective concentration (EC50) in the assay filed under Cavia porcellus [3] worked out at 6130 nM. Also, the values for the Activity in the assay listed under Cavia porcellus [4], in the assay filed under Cavia porcellus [20] and in the assay filed under Cavia porcellus [25] were 10%, 7% and 52%, respectively.
